Laboratory results reported in ChEMBL document CHEMBL1165965, “Synthesis and structure-activity relationships of 1,2,3,4-tetrahydropyrido[2,3-b]pyrazines as potent and selective inhibitors of the anaplastic lymphoma kinase” (Bioorg Med Chem, 2010).

Tests used:
[1] = target: T1, Tyrosine-protein kinase Mer (Homo sapiens) (UniProt Q12866); test: Inhibition of MERTK at 1 uM
T1 sequence (whole entry): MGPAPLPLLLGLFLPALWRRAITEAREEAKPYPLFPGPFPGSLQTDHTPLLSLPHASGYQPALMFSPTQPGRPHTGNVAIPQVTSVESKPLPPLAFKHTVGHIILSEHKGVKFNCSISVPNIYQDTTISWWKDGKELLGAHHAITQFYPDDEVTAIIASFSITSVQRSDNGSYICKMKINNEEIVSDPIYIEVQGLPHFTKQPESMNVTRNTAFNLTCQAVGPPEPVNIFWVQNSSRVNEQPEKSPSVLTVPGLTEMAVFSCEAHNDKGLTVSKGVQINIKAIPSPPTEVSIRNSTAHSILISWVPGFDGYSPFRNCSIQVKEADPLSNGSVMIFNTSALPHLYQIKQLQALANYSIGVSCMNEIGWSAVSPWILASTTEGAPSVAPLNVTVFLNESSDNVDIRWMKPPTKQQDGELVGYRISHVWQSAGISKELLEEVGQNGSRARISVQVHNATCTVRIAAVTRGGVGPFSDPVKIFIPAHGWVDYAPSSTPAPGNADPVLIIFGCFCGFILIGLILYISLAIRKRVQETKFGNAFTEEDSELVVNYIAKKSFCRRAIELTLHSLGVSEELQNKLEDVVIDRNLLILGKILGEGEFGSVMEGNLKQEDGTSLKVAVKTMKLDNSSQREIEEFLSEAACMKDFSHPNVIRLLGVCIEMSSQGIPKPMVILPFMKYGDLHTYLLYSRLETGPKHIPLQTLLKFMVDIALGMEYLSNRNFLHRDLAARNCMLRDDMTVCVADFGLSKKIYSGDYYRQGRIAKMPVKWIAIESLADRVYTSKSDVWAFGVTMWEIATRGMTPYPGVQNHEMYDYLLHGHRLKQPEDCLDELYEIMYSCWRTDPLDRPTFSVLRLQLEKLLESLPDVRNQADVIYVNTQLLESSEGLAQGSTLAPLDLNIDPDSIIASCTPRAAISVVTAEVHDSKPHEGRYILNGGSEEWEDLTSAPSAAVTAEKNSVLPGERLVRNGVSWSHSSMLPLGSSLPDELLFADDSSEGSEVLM
Method in brief: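 Kinase-panel screen using KINOMEscan technology, with 250–400 kinases per panel. Each compound was tested at a single concentration, and inhibition of each kinase was recorded. Selectivity was summarised as S(90), the fraction of kinases inhibited by more than 90%.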

[2] = target: Macrophage-stimulating protein receptor (Homo sapiens) (UniProt Q04912); test: Inhibition of MST1R at 1 uM
[3] = target: Ribosomal protein S6 kinase alpha-4 (Homo sapiens) (UniProt O75676); test: Inhibition of RPS6KA4 N-terminal domain1 at 1 uM
[4] = target: Receptor tyrosine-protein kinase erbB-4 (Homo sapiens) (UniProt Q15303); test: Inhibition of ERBB4 at 1 uM
Method in brief: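 Single-concentration screen using Ambit Bioscience KINOMEscan technology across a panel of 250–400 kinases. Per-kinase inhibition from this screen was summarized as S(90), the fraction of kinases inhibited by more than 90%.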

[5] = target: Dual specificity protein kinase CLK2 (Homo sapiens) (UniProt P49760); test: Inhibition of CLK2 at 1 uM
Method in brief: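 Ambit KINOMEscan screen at a single concentration across a 250–400 kinase panel, recorded as percent inhibition. Selectivity was expressed as S(90), the fraction of kinases inhibited >90%.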

[6] = target: T2, Tyrosine-protein kinase ZAP-70 (Homo sapiens) (UniProt P43403); test: Inhibition of ZAP70 at 1 uM
T2 sequence (whole entry): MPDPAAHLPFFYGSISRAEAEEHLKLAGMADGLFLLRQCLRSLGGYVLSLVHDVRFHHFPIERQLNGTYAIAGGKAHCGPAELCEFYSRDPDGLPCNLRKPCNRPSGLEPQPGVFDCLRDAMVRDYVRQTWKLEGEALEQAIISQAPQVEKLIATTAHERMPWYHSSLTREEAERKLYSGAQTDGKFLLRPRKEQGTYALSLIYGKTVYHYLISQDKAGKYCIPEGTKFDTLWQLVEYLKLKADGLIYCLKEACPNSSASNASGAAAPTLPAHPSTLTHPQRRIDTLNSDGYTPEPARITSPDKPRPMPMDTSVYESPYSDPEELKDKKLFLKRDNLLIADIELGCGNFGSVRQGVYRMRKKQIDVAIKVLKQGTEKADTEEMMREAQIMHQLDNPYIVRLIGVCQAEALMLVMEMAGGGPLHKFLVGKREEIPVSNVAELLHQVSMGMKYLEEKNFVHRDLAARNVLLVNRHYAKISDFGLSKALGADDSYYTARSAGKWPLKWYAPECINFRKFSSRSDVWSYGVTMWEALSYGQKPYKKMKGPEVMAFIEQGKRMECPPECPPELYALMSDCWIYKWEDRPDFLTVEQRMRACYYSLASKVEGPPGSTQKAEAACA

Measured: inhibition

Chain of Ribosomal protein S6 kinase alpha-4 (Homo sapiens) (O75676 whole entry, looked up, the tested form may be a part): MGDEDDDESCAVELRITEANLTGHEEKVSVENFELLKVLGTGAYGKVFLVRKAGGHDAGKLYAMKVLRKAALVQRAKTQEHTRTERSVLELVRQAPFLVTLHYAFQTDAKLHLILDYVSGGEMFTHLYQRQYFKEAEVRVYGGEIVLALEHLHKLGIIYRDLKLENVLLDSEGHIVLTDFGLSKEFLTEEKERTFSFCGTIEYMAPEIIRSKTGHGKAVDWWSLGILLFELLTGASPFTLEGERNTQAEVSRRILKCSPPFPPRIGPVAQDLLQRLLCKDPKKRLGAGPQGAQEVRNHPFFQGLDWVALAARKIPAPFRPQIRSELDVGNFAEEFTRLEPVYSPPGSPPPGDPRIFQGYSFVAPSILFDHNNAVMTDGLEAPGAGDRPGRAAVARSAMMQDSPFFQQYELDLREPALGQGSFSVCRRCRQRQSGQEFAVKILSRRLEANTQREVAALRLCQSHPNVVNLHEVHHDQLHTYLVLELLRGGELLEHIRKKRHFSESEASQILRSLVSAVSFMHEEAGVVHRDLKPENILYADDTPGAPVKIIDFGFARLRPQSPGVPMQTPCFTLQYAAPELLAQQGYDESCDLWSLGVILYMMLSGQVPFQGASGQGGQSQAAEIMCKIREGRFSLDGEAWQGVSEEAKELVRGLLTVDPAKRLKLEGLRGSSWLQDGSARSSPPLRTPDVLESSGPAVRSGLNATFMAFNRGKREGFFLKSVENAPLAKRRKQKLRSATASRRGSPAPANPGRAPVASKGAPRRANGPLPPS
Chain of Receptor tyrosine-protein kinase erbB-4 (Homo sapiens) (Q15303 whole entry): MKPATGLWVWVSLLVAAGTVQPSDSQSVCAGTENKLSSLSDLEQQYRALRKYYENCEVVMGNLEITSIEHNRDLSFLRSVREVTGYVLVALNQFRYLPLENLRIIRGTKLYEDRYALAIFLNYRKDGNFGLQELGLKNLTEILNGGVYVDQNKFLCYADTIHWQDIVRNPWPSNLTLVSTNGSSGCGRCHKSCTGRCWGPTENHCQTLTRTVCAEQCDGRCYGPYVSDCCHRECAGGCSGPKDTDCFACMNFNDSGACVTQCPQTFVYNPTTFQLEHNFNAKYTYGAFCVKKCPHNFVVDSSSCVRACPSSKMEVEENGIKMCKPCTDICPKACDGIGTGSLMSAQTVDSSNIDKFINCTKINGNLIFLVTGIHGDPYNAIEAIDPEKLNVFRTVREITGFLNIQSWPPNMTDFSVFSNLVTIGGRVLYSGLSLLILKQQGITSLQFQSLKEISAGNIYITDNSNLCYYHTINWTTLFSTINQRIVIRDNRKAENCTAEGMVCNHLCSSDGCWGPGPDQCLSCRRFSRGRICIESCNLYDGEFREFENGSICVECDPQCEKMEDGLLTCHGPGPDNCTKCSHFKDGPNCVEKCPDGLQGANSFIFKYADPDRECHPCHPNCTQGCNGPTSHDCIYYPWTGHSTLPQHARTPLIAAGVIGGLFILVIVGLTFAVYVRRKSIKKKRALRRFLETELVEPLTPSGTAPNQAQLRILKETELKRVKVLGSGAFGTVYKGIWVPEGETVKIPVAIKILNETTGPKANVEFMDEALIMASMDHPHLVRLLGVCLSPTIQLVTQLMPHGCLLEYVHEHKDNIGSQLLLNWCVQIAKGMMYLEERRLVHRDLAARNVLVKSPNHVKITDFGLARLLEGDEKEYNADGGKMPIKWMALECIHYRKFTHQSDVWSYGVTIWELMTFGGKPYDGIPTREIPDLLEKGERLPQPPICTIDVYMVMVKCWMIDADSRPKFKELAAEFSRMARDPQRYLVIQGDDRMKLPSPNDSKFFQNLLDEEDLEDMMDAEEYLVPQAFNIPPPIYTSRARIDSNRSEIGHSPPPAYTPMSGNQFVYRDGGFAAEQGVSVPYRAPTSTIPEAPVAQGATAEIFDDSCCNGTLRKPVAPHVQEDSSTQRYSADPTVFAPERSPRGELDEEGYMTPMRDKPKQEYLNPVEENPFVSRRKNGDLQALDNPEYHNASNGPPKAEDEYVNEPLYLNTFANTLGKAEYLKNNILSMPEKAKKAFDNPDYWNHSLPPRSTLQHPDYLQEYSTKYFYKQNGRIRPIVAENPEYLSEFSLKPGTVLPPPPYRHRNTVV
Chain of Dual specificity protein kinase CLK2 (Homo sapiens) (P49760 whole entry, looked up): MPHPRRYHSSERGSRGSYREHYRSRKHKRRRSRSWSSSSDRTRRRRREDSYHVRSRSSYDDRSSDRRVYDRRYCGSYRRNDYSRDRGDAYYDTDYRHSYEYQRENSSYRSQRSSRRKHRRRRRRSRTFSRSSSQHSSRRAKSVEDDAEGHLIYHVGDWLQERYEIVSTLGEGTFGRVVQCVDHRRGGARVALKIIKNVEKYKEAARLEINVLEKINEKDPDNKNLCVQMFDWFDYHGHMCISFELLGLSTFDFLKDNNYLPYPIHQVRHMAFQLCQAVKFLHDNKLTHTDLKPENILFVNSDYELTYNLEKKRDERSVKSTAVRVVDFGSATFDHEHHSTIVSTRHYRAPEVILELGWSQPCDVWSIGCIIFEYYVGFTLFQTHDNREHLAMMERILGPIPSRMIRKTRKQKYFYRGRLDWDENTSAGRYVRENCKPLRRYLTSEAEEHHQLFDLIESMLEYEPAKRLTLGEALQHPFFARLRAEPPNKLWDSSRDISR
Chain of Macrophage-stimulating protein receptor (Homo sapiens) (Q04912 25-304 limits assumed): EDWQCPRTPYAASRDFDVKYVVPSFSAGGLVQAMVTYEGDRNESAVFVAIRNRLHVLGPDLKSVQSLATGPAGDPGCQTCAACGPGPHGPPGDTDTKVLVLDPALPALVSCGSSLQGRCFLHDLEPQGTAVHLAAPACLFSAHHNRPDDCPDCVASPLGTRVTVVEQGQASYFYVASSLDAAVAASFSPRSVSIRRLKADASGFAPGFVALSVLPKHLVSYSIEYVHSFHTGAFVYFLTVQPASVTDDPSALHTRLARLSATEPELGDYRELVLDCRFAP
Chain of Macrophage-stimulating protein receptor (Homo sapiens) (Q04912 310-1400 limits assumed): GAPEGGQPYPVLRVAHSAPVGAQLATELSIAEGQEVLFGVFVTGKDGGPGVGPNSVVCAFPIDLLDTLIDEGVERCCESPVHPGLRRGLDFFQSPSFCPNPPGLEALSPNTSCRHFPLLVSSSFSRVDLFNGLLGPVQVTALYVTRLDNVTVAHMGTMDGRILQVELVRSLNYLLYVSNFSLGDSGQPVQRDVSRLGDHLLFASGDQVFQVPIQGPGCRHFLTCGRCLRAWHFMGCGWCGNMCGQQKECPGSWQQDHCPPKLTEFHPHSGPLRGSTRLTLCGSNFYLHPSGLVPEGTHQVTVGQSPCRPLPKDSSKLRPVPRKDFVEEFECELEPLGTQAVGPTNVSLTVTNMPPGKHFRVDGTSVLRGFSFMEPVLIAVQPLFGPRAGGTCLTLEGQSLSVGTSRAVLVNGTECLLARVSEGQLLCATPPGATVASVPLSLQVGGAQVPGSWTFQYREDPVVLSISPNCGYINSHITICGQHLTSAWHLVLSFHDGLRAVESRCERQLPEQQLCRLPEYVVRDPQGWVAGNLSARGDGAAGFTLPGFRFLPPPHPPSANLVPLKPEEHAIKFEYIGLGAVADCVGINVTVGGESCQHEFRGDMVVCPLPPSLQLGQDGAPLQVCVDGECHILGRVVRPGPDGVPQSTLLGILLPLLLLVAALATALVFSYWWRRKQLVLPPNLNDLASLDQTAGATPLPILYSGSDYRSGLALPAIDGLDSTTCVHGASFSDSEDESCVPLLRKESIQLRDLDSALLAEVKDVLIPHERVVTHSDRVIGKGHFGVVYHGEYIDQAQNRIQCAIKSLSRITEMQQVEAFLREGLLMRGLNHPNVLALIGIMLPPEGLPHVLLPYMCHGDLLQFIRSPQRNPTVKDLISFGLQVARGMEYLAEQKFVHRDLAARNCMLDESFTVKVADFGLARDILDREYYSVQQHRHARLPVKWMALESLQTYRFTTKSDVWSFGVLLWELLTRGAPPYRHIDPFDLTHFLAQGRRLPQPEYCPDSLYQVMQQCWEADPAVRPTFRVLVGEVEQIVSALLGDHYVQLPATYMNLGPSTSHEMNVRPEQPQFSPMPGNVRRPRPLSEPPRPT

FC(F)(F)c1ccc(Cl)cc1CN1CCNc2ncc(-c3ccnc(N4CCNCC4)c3)cc21
< 50%: all assays above

CN1CCN(c2ccc(-c3cnc4c(c3)N(Cc3cc(F)ccc3F)CCN4)cn2)CC1
< 50%: all assays above

CN1CCN(c2ccc(-c3cnc4c(c3)N(Cc3cc(Cl)ccc3Cl)CCN4)cn2)CC1
< 50%: all assays above

O=C(O)c1ccc(-c2cnc3c(c2)N(Cc2cc(Cl)ccc2C(F)(F)F)CCN3)cc1
not listed: [2]
< 50%: all other assays above

CN1CCN(c2ccc(-c3cnc4c(c3)N(Cc3cc(Cl)ccc3C(F)(F)F)CCN4)cn2)CC1
< 50%: all assays above

COC1CCN(C(=O)c2ccc(-c3cnc4c(c3)N(Cc3cc(Cl)ccc3C(F)(F)F)CCN4)cc2)CC1
not listed: [2]
< 50%: all other assays above

O=C(c1ccc(-c2cnc3c(c2)N(Cc2cc(Cl)ccc2C(F)(F)F)CCN3)cc1)N1CCC(N2CCCC2)CC1
not listed: [2]
< 50%: all other assays above

CN1CCN(c2ccc(-c3cnc4c(c3)N(Cc3c(F)ccc(F)c3Cl)CCN4)cn2)CC1
< 50%: all assays above

O=C(c1ccc(-c2cnc3c(c2)N(Cc2cc(Cl)ccc2C(F)(F)F)CCN3)cc1)N1CCCCC1
not listed: [2]
< 50%: all other assays above

CC(=O)N1CCN(c2cc(-c3cnc4c(c3)N(Cc3cc(Cl)ccc3C(F)(F)F)CCN4)ccn2)CC1
< 50%: all assays above
